The source of these data is article PMC7161550 (British Journal of Pharmacology, 2020).

Structures are written as SMILES. Several values for one entry are separate records, joined by “and”; a condition that tells them apart may be missing. Equal entries are not always repeated. Where two headings read alike, the source gives them in different places.

The target in data set [1] is T1, rat brain fatty acid amide hydrolase (Rattus norvegicus, UniProt P97612).
T1 sequence (P97612 1-579): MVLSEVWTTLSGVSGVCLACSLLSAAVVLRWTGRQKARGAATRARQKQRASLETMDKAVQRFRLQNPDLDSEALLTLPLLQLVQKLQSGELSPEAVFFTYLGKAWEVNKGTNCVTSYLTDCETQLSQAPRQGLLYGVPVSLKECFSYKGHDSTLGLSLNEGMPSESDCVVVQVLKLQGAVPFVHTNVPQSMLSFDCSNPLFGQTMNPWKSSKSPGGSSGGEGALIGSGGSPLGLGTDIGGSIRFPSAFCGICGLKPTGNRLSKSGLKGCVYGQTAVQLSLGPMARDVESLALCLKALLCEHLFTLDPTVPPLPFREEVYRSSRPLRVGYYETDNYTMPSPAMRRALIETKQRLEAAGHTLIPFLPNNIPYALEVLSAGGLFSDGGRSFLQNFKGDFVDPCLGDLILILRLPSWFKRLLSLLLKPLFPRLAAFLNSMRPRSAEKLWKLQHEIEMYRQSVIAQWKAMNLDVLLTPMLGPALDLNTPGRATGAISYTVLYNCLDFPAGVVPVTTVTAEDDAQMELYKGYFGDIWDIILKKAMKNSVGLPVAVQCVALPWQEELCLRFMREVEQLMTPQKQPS
The data set can be described thus: FAAH progression curves, kinetic constants k obs and k inact/K I. The data set is classed as biochemical. The settings on record: inhibition of rat brain FAAH, 37°C.

Data set [2] deals with T2, mouse brain fatty acid amide hydrolase (FAAH) (Mus musculus, UniProt O08914).
T2 sequence (O08914 1-579): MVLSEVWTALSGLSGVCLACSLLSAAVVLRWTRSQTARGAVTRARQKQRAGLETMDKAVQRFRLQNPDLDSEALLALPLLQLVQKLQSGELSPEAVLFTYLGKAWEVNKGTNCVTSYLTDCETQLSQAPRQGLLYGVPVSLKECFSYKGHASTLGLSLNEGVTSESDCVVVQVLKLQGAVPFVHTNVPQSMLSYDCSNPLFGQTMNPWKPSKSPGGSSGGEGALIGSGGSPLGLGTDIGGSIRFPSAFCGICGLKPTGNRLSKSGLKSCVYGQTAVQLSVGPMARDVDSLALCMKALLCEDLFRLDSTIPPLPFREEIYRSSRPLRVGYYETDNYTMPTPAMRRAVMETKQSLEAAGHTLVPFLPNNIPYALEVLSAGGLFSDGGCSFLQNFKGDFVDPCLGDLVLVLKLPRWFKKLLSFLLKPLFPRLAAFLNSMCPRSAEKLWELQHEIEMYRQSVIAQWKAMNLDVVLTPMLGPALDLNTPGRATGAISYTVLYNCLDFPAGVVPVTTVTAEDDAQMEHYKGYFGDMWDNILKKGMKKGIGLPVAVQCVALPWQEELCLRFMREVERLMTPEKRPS
The data set can be described thus: Ex vivo FAAH activity in mouse brain after oral administration. The note with it: for ED50 [95% CI] Brain: 8 hr after oral administration. Summed up:
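Liver and half-brain were collected into FAAH membrane buffer (3 mM MgCl2, 1 mM EDTA, 50 mM Tris HCl, pH 7.4) and stored at −20°C. Homogenates (15 μg protein brain, 5 μg liver) were pre-incubated 15 min at 37°C. AEA + 3H‑AEA + BSA was added for 10 min (brain) or 7 min (liver), then charcoal. Scintillation counting gave % remaining activity versus controls after blank subtraction.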

The subject of data set [3] is brain fatty acid amides (AEA, PEA, OEA). The data set can be described thus: Fatty acid amides. Type of data set: in vivo. The settings on record: mouse brain, 8 hr. Summed up: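 Frozen brains were thawed at 4°C and weighed. Each sample was extracted with chloroform:MeOH (2:1) plus 0.1 M phosphate buffer, pH 5.6. Deuterated internal standards were spiked in: AEA‑d8, PEA‑d4 and OEA‑d2 for the fatty acid amides, and 2‑AG‑d8 for 2‑AG.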

Data set [4] addresses CYP2A6 (Homo sapiens, UniProt P11509). The data set can be described thus: CYP inhibition, pooled human liver microsomes. The note with it: 0.33–99.2 μM, co‐ and pre‐incubation. Type of data set: in vitro ADME. Summed up:
(§1)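 The rate of metabolite formation was measured; testosterone was one CYP3A4 substrate. Controls: solvent vehicle, enzyme-selective inhibitors, mechanism-based inhibitors. Analysis by HPLC with online radio-detection or LC/MS/MS.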
(In general: Liver microsomes are a subcellular fraction often used to study metabolism.)

Data set [5] has as its target CYP2C8 (Homo sapiens, UniProt P10632). The data set can be described thus: CYP inhibition, pooled human liver microsomes. The data set is classed as in vitro ADME. The note with it: 0.33–99.2 μM, co‐ and pre‐incubation. Summed up: as §1
The target of data set [6] is CYP2C9 (Homo sapiens, UniProt P11712). The data set can be described thus: CYP inhibition, pooled human liver microsomes. Type of data set: in vitro ADME. The settings on record: 0.33–99.2 μM, co‐ and pre‐incubation. Summed up:
as §1

Data set [7] concerns the target CYP2C19 (Homo sapiens, UniProt P33261). The data set can be described thus: CYP inhibition, pooled human liver microsomes. The data set is classed as in vitro ADME. The note with it: 0.33–99.2 μM, co‐ and pre‐incubation. Summed up:
as §1

Data set [8] concerns the target CYP2E1 (Homo sapiens, UniProt P05181). The data set can be described thus: CYP inhibition, pooled human liver microsomes. The data set is classed as in vitro ADME. The settings on record: 0.33–99.2 μM, co‐ and pre‐incubation. Summed up: as §1
The target of data set [9] is OCT2 (Homo sapiens, UniProt O15244). The data set can be described thus: Transporter inhibition, probe substrate accumulation. The data set is classed as in vitro ADME. The settings on record: MDCKII cells stably transfected with OCT2. Summed up:
(§2)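 Inhibition of probe substrate accumulation in transfected cells: CHO‑K1 for OAT1 and OCT1; HEK293 for OAT3, OATP1B1 and OATP1B3; MDCKII for OCT2, MATE1 and MATE2‑K. Each transporter's activity was confirmed with a positive control substrate or inhibitor.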

Data set [10] concerns the target human OATP1B1 (Homo sapiens, UniProt Q9Y6L6). The data set is described as above. Type of data set: in vitro ADME. The note with it: 0.033–33.3 μM. Summed up:
as §2

Data set [11] concerns the target MDR1 (Homo sapiens, UniProt P08183). The data set can be described thus: Bidirectional permeability in MDCKII‐MDR1 monolayers. Type of data set: in vitro ADME. Summed up: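 Bidirectional (A–B, B–A) permeability of test compound at 10 μM across MDCKII‑MDR1 and parental monolayers. A positive control substrate (5 μM) was included; PSC833 (10 μM) and a second inhibitor (100 μM) served as MDR1 inhibitors. Net efflux ratio = ER(MDR1) − ER(MDCKII).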

For data set [12] the following is noted: human, 2017, cited from earlier work.
A short description of data set [13]: Protein binding to cell homogenates. Type of data set: in vitro ADME. The note with it: 500 μg·ml^−1 of protein.

Usually inhibition stands for the drop in the measured response relative to a control, in per cent. The efflux ratio is a quotient of directional permeabilities that is used to spot active efflux.

MDR1, sequence (P08183 whole entry): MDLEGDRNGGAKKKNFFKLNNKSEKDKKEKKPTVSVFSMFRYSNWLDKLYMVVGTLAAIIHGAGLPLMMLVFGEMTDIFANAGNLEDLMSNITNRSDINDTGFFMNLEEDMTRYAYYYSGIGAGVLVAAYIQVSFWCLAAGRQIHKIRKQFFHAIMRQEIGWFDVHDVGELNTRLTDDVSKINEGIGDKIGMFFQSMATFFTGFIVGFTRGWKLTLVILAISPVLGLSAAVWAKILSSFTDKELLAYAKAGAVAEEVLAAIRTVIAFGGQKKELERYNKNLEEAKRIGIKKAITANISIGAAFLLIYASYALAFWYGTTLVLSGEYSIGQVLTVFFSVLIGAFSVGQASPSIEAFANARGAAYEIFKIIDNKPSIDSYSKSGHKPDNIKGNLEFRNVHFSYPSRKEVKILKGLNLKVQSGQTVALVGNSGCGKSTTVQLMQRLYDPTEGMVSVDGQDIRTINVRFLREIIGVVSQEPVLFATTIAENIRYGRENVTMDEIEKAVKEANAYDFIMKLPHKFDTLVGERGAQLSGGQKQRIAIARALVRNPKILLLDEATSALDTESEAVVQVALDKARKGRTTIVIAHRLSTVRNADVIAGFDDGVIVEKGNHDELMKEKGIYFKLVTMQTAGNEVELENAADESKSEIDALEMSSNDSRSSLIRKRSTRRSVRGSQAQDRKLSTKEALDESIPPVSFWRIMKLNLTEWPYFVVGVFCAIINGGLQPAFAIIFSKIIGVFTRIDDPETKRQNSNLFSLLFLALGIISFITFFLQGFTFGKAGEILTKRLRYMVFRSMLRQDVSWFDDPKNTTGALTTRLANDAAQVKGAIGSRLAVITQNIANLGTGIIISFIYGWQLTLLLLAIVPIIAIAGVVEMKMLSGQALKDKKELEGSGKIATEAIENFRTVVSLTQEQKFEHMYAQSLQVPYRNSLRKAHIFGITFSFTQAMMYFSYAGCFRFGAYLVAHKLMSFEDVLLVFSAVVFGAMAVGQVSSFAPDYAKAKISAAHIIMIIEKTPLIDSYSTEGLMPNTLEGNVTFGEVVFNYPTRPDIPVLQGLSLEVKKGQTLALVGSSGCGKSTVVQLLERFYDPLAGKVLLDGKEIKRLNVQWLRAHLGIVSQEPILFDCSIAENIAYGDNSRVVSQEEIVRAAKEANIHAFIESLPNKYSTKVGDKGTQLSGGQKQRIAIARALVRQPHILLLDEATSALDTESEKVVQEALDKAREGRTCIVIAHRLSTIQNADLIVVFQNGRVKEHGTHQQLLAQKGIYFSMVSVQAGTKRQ
CYP2E1, sequence (P05181 whole entry): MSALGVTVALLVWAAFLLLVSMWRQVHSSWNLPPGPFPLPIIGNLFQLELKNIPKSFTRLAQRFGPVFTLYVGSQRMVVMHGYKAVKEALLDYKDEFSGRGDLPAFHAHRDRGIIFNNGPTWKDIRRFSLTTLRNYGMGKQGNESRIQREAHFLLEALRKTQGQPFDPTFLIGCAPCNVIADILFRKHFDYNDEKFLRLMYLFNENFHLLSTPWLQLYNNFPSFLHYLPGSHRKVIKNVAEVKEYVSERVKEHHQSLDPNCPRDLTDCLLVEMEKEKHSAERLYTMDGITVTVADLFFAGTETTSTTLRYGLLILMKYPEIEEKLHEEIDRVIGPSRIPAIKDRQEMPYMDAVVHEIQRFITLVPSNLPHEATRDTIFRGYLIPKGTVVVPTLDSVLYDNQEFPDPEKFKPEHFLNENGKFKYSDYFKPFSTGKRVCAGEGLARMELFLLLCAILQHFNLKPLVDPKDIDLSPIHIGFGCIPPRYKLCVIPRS
CYP2C8, sequence (P10632 whole entry): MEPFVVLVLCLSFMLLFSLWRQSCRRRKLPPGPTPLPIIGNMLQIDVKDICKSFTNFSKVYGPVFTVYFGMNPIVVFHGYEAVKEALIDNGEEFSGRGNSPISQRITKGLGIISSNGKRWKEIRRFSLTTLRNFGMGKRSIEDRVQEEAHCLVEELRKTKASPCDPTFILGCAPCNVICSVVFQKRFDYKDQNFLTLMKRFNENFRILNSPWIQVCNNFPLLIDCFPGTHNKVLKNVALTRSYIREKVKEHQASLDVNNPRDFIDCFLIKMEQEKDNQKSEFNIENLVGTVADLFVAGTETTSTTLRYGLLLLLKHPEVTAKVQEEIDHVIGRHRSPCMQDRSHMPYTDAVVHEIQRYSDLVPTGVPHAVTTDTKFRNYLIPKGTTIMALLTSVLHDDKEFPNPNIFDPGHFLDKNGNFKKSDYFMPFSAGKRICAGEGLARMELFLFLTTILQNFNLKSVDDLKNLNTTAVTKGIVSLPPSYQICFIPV
CYP2C19, sequence (P33261 whole entry): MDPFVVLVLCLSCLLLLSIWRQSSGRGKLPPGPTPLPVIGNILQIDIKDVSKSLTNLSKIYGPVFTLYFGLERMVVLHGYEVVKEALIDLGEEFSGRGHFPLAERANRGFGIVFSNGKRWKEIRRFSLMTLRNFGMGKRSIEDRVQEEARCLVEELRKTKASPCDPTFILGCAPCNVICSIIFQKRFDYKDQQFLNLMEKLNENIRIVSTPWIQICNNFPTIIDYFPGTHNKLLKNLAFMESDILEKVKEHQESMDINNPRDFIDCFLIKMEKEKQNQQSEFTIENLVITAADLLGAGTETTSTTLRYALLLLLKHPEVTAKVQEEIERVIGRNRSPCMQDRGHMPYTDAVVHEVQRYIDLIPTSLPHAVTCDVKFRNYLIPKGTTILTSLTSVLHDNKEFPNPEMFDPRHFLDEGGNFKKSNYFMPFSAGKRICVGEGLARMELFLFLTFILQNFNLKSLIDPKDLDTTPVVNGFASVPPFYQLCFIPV
human OATP1B1, sequence (Q9Y6L6 whole entry): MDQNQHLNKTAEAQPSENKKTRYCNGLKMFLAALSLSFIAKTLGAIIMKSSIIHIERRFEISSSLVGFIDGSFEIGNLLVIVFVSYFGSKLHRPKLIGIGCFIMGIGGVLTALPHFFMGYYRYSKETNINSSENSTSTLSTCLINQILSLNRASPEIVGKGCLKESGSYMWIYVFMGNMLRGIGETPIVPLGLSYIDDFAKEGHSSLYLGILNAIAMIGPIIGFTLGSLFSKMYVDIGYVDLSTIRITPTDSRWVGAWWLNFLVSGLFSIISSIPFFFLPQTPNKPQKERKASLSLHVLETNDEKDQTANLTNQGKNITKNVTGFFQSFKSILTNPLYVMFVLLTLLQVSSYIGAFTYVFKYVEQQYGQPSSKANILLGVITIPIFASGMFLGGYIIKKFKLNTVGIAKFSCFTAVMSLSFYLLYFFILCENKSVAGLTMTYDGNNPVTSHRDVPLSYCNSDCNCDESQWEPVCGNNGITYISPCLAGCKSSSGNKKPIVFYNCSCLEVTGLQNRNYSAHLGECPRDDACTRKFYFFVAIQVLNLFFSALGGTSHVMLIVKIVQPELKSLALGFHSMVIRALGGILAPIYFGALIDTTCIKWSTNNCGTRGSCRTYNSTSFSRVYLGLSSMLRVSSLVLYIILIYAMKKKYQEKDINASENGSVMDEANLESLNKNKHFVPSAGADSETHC
CYP2C9, sequence (P11712 whole entry): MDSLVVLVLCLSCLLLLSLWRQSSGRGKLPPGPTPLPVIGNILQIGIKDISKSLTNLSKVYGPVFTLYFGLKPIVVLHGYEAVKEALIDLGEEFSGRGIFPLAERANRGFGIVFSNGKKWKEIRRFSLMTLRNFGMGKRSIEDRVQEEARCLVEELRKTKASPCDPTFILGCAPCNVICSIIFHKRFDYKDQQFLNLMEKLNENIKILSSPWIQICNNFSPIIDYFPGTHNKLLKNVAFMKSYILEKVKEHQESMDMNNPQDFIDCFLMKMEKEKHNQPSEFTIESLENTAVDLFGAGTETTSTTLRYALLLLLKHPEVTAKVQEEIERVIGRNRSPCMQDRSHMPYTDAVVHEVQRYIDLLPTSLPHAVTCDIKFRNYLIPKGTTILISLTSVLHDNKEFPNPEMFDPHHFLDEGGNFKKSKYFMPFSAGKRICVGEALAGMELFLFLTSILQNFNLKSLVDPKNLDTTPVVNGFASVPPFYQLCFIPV
OCT2, sequence (O15244 whole entry): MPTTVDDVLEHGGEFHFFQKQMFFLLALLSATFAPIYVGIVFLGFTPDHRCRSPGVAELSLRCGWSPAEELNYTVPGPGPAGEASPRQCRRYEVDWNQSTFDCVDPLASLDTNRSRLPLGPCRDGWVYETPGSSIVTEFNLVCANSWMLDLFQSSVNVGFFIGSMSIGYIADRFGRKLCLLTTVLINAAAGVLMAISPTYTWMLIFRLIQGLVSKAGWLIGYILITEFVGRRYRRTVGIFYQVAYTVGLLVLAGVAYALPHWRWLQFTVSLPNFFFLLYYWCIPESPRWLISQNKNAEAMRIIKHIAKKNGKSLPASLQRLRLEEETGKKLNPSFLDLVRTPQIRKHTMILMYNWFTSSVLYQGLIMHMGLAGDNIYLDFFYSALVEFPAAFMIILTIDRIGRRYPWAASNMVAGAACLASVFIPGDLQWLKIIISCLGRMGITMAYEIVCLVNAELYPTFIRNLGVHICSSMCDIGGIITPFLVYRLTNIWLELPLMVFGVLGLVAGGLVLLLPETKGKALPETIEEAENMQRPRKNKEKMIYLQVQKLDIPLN
CYP2A6, sequence (P11509 whole entry): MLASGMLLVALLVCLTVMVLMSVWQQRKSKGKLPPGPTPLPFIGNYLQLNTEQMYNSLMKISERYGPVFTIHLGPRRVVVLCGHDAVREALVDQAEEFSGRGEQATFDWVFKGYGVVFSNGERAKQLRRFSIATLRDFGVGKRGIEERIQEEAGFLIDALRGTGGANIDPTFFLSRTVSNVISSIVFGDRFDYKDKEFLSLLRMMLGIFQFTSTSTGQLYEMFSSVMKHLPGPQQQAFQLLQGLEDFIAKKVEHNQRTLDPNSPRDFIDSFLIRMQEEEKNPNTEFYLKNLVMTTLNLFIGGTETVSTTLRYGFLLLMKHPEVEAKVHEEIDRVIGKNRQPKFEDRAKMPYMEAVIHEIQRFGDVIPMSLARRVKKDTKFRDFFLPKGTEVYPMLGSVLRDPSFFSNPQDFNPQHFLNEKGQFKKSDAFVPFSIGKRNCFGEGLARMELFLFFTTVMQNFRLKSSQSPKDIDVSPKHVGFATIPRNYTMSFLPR

For the compound `CN(C(=O)n1cnc(-c2ccc[n+]([O-])c2)c1)C1CCCCC1` [BIA 10‐2474, 3‐(1‐(cyclohexyl (methyl)carbamoyl)‐1H‐imidazol‐4‐yl)pyridine 1‐oxide], in data set [1], the “k inact/K I” value is reported as 1,243 M·s^−1. The “ED50 [95% CI] Brain” value in data set [2] (480 min) is 13.5 μg·kg^−1 and 13.5 [10.2, 17.7] μg·kg^−1. In data set [2] (po, read-out: maximal inhibition of brain FAAH), the inhibition at 0.1 mg/kg was 91.4%. In addition, the AEA in data set [3] (0.01 mg·kg^−1 p.o.) is given as 89.5 ± 9.3 % of control; in data set [3] (0.03 mg·kg^−1 p.o.), 87.0 ± 10.3 % of control; in data set [3] (0.1 mg·kg^−1 p.o.), 136.8 ± 16.4 % of control; in data set [3] (0.3 mg·kg^−1 p.o.), 172.1 ± 29.5 % of control. The OEA is recorded as 109.1 ± 8.6 % of control in data set [3] (0.01 mg·kg^−1 p.o.), 143.1 ± 30.6 % of control in [3] (0.03 mg·kg^−1 p.o.), 676.5 ± 89.8 % of control in data set [3] (0.1 mg·kg^−1 p.o.) and 804.0 ± 107.6 % of control in data set [3] (0.3 mg·kg^−1 p.o.). Further, the PEA in [3] (0.01 mg·kg^−1 p.o.) is reported as 107.2 ± 8.8 % of control; in data set [3] (0.03 mg·kg^−1 p.o.), 178.6 ± 62.7 % of control; in [3] (0.1 mg·kg^−1 p.o.), 1027.6 ± 148.0 % of control; in [3] (0.3 mg·kg^−1 p.o.) it was 1,223.3 ± 159.6 % of control. Also, the “inhibitory effect on CYP2A6” value in data set [4] is “did not exhibit any inhibitory effects”. In [5], the “inhibitory effect on CYP2C8” value is on record as “did not exhibit any inhibitory effects”. Besides, in data set [6], the “inhibitory effect on CYP2C9” value was “did not exhibit any inhibitory effects”. Further, in data set [7], the “inhibitory effect on CYP2C19” value is given as “did not exhibit any inhibitory effects”. Besides, the “inhibitory effect on CYP2E1” value in [8] is “did not exhibit any inhibitory effects”. For the same compound, the inhibition at 10 μg·ml^−1 in data set [9] came to 25%. Further, the “effect on OATP1B1‐mediated probe substrate accumulation” value in data set [10] is listed as “did not influence”. Also, the efflux ratio in [11] (MDCK-MDR1, highest observed net efflux ratio (ERMDR1‐ERMDCKII)) is 2.24. Further, the efflux ratio at 10 μM in data set [11] (MDCK-MDR1, net ER, MDCKII‐MDR1, without inhibitor) is 1.45. Further, the entries for the “maximum plasma exposure in the clinic” value in data set [12] (50 mg ref Rocha et al.) and in data set [12] (100 mg ref Rocha et al.) were “around 2 μM” and about 6 µM, respectively.
As to `O=C(Nc1cccnn1)N1CCC(=Cc2cccc(Oc3ccc(C(F)(F)F)cn3)c2)CC1` [PF‐04457845], the “k inact/K I” value in data set [1] is recorded as 167,333 M·s^−1. In addition, the “mean % free fraction ± SD” value in [13] was 28.0 ± 3.9%. For the same compound, in data set [2] (0.1 mg·kg^−1 p.o., 48 hr), the “brain FAAH activity, % of control levels” value is on record as 43.8%. Moreover, the “inhibition of cerebral FAAH, mean values” in data set [2] (0.1 mg·kg^−1 p.o., over 24 hr) is recorded as “above 88.7%”. For the same compound, in [2], the “ED50 [95% CI] Brain” value was 4.3 [1.8, 9.9] μg·kg^−1. Further, the AEA in data set [3] (0.003 mg·kg^−1 p.o.) is reported as 88.5 ± 7.5 % of control; in data set [3] (0.01 mg·kg^−1 p.o.), 220.2 ± 46.9 % of control; in data set [3] (0.03 mg·kg^−1 p.o.) it was 257.6 ± 16.9 % of control; in data set [3] (0.1 mg·kg^−1 p.o.), 268.7 ± 10.8 % of control; in data set [3] (0.3 mg·kg^−1 p.o.), 309.4 ± 16.6 % of control. The OEA in [3] (0.003 mg·kg^−1 p.o.) was 97.1 ± 8.0 % of control; in data set [3] (0.01 mg·kg^−1 p.o.) it was 837.5 ± 115.5 % of control; in data set [3] (0.03 mg·kg^−1 p.o.), 886.1 ± 42.6 % of control; in data set [3] (0.1 mg·kg^−1 p.o.) it was 933.4 ± 17.5 % of control; in data set [3] (0.3 mg·kg^−1 p.o.), 961.4 ± 48.2 % of control. Moreover, the PEA in [3] (0.003 mg·kg^−1 p.o.) is given as 100.6 ± 16.4 % of control; in [3] (0.01 mg·kg^−1 p.o.), 984.3 ± 107.1 % of control; in [3] (0.03 mg·kg^−1 p.o.), 1073.1 ± 85.1 % of control; in data set [3] (0.1 mg·kg^−1 p.o.), 1080.9 ± 62.0 % of control; in data set [3] (0.3 mg·kg^−1 p.o.), 1,141.9 ± 56.3 % of control.
